Compounds with a hit are over-represented: about 3.1% of the library has one in this group of screens.
PAFAH1B3 FP inh: inhibitors of human PAFAH1B3. Q15102. recombinant PAFAH1B3, FP-rhodamine probe, fluorescence polarization. inhibition, % at 3.39 µM. 340,000 compounds, 0.28% hits;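 active = inhibition above the screen-wide average of all tested compounds plus 3 SD, cut at about 25% in these data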;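 also: 0% = enzyme with DMSO only and 100% = wells lacking PAFAH1B3 protein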
PAFAH1B2 FP inh: blocks human PAF acetylhydrolase 1b catalytic subunit 2; 340,000 compounds, 1.2% hits; inhibition, % at 3.39 µM; recombinant PAFAH1B2, FP-rhodamine activity probe, fluorescence polarization; P68402; AID 492953;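 active = inhibition above the mean of all tested compounds plus 3 SD, cut at about 24% in these data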;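 also: 0% = enzyme with DMSO and 100% = wells lacking PAFAH1B2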
Apaf1 inhib: human Apaf-1 inhibition; O14727; reconstituted apoptosome caspase-3 activity, DEVD-Rh110 fluorescence; inhibition, % at 20 µM; 330,000 compounds, 0.71% hits; AID 489030; active = inhibition of at least 40% at 20 µM;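 also: plate controls were DMSO wells for no effect and DEVD-CHO caspase inhibitor wells for full effect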
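Material: reconstituted apoptosome with Apaf-1, cytochrome c, caspase-9, procaspase-3, dATP; medium: pH 7.5 Hepes buffer with CHAPS, BSA, DTT; also added: cytochrome c and DEVD-Rh110 substrate; timing: 30 min plus 50 min, RT; signal: Rh110 fluorescence intensity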
pPAFAH FP inh: inhibitors of human plasma PAF acetylhydrolase (pPAFAH). recombinant pPAFAH, FP-rhodamine probe fluorescence polarization. 330,000 compounds, 1.5% hits. Q13093. inhibition, % at 3.39 µM;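 active = inhibition above the mean inhibition across the screen plus 3 SD, cut at about 25% in these data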;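 also: inhibitors block binding of the rhodamine activity-based probe so polarization drops; 0% = enzyme with DMSO and 100% = wells lacking pPAFAH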
Target sequence (Q13093 whole entry, looked up): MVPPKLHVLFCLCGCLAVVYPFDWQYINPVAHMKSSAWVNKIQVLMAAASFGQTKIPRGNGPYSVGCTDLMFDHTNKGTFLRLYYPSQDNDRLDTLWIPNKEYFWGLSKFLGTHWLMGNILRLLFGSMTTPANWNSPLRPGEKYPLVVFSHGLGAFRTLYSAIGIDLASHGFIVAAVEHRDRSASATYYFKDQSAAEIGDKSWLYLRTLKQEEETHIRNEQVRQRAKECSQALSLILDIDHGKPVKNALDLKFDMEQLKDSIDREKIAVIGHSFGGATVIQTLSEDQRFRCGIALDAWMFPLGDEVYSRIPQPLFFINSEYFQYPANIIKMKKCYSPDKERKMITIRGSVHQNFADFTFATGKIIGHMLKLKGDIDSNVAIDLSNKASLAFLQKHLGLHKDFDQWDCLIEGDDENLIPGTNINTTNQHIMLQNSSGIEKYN
PAFAH2 inh: PAFAH2 (human) inhibition; Q99487; recombinant PAFAH2, FP-rhodamine activity probe, fluorescence polarization; inhibition, % at 3.39 µM; 340,000 compounds, 0.99% hits; AID 492956;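 active = inhibition above the mean over all tested compounds plus 3 SD, cut at about 30% in these data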;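 also: inhibitors block probe labeling of enzyme so polarization drops; 0% = enzyme with DMSO and 100% = wells lacking PAFAH2 protein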
* marks the source's active call; other numbers are inactive results; x = no result given.

SMILES	PAFAH1B3 FP inh	PAFAH1B2 FP inh	Apaf1 inhib	pPAFAH FP inh	PAFAH2 inh
COc1cccc(CN(C)CC(=O)Nc2cccc(S(=O)(=O)N(C)c3ccccc3)c2)c1OC	5	3	x	x	7
CC(C)(C)OC(=O)C[C@@H]1C/C=C\C[C@H](CC(=O)N(CCO)Cc2ccccc2)C(=O)N[C@@H](Cc2c[nH]c3ccccc23)COC1=O	-2	0	16	12	-4
Cc1ccc(NCC(=O)N/N=C/c2ccncc2)cc1	-3	3	-1	4	2
CN(C)C(=O)CCc1ccc2c3c([nH]c2c1)[C@]1(CCc2ccccc2)[C@@H](C(=O)N2CCCCC2)C[C@H](CC(=O)NCCCn2ccnc2)C(=O)N1CC3	5	1	16	9	1
Cc1ccc(NC(=S)NC(=O)C2CCC2)cc1C	10	-5	4	7	2
O=C(Oc1ccc(N(C(=O)c2ccncc2)S(=O)(=O)c2ccc(Cl)cc2)cc1)c1ccncc1	8	29*	-2	7	-4
Cc1cc(C)nc(SCc2ccc(C(=O)N/N=C/c3cccc(O)c3O)cc2)n1	37*	21	4	32*	0
N#C[C@@H]1[C@@H]2C(=O)N(c3ccc4c(c3)OCCO4)C(=O)[C@@H]2C2c3ccccc3C=CN21 (some centres not stated)	x	x	78*	14	x
O=C(Nc1ccc(F)cc1)Nc1ccc(N2CCCC2)c(S(=O)(=O)Nc2ccccc2Cl)c1	-7	-6	21	25*	-24
O=C(c1ccc(Oc2ccccc2)cc1)c1nc2c(n1O)CCCC2	0	6	11	31*	3
C=CCn1c(=O)c(CCC(=O)Nc2ccc(N3CCOCC3)cc2)nc2cc(C(F)(F)F)ccc21	0	-5	19	1	-2
CCN(c1ccccc1)S(=O)(=O)c1ccc(OC)c(NC(=O)CCc2nc3ccccc3c(=O)[nH]2)c1	7	2	17	8	-3
O=C(/C=C/c1ccco1)OCc1nnc(-c2ccc(Cl)cc2)o1	8	1	-20	28*	67*
CC(C(=O)O)N(C(=O)c1ccccc1)c1ccc(F)cc1 (configuration not stated)	9	29*	-6	5	0
Cc1nn(-c2ccccc2)c(N2CCCC2)c1/C=N/Nc1ccc(S(=O)(=O)Nc2ccccc2)cc1[N+](=O)[O-]	25	16	-4	11	0
CCOc1cc(C=O)ccc1OCCSc1ccc(C)cc1	4	30*	16	16	-4
O=S(=O)(Nc1ccccc1-c1ccccc1)c1ccccc1	7	26*	x	x	6
C#CCOCCOCCOCCNc1nc(N2CCN(C(=O)[C@H]([C@@H](C)CC)n3cc([C@@H](N)CO)nn3)CC2)nc(N2CCN(C(=O)[C@H](Cc3cc4ccccc4[nH]3)n3cc([C@@H](N)Cc4ccc(O)cc4)nn3)CC2)n1	x	x	57*	-3	x
CCOC(=O)c1sc(Nc2ccc(F)cc2)nc1C	4	1	6	7	5
S=C(NCCc1ccc(Cl)cc1)NC1CCCC1	0	27*	6	6	0
CC(C)[C@H](NC(=O)c1ccccc1)C(=O)OCC(=O)Nc1sccc1C(N)=O	5	2	9	12	2
C#CCOCCOCCOCCNc1nc(N2CCN(C(=O)[C@H]([C@@H](C)CC)n3cc(CCC(=O)O)nn3)CC2)nc(N2CCN(C(=O)[C@H](CCCCN)n3cc(CCCC)nn3)CC2)n1	0	-2	x	x	-4
O=C(COC(=O)/C=C/c1ccc(C(F)(F)F)cc1)NC1CCCC1	2	-3	2	10	20
COc1ccc(-c2nc(-c3ccccc3)c(-c3cc([N+](=O)[O-])ccc3C)[nH]2)cc1O	10	-4	8	10	5
O=C(CCNS(=O)(=O)c1ccc(Br)cc1)NCCCSc1ccccc1	1	26*	10	7	6
SMILES	PAFAH1B3 FP inh	PAFAH1B2 FP inh	Apaf1 inhib	pPAFAH FP inh	PAFAH2 inh
CNc1c(NC(=O)C2CCC(C)CC2)c(=O)oc2ccccc12 (configuration not stated)	1	7	3	1	-6
Oc1c(/C=N/Nc2cccc3cccnc23)ccc2ccccc12	3	3	30	30*	-18
Cc1ccc(-c2cc(-c3ccco3)c3c(N)c(C(=O)NN)oc3n2)cc1	13	5	30	32*	22
O=C(COC(=O)CN1C(=O)c2ccccc2C1=O)Nc1ccccc1	11	5	-2	5	5
CCSCCC(NC1=CC(=O)CC(C)(C)C1)C(=O)O (configuration not stated)	2	2	49*	1	0
Cc1ccc(S(=O)(=O)N(CC(=O)c2ccc(Cl)cc2)C(=O)N2CCN(C)CC2)cc1	-6	0	6	-1	3
